This sample holds only a part of the variants without activity.
B1: tRNA (parent)
chain: GUUCCGUUGGCGUAAUGGUAACGCGUCUCCCUCCUAAGGAGAAGACUGCGGGUUCGAGUCCCGUACGGAACG

Variants of: B1
Assay: yeast fitness relative to wild type (ratio to wild type); higher = fitter; tRNA-Arg(CCU), competitive growth, 37 C, YPD
Method in brief: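 For this measurement, the tRNA-Arg(CCU) gene was varied by chemical synthesis at a 3% per-site mutation rate across 69 sites, and each variant was placed at the native genomic locus in Saccharomyces cerevisiae. The pooled strains went through a 24-hour competition in YPD at 37°C in six parallel replicates, with amplicons from start and end populations read by 100-nucleotide paired-end sequencing. Darwinian fitness relative to wild type followed from the change in each genotype's frequency. Genotypes needed ≥ 100 starting reads, and estimates < 0.5 were set to 0.5.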

| Variant | yeast fitness |
| --- | --- |
| GUUCCGUUGGCGUAAUGGUAACGCAUCUCCCUCCUAAGGACAAGACUGCGGGUUCGAGUCCCGUAUGGAACG [G25A G41C C66U] | 0.755 |
| GUUCCGUUGGCGUAAUGGUAACGCAUCUCCCUCCUAAGGACAAGACUGCGGGUGCGAGUCUCGUACGGAACG [G25A G41C U54G C61U] | ≤ 0.5 |
| GUUCCGUUGGCGUAAUGGUAACGCAUCUCCCUCCUAAGGAGAAAACUGCGGGUUCGAGUCCCGUACGGAACG [G25A G44A] | 0.841 |
| GUUCCGUUGGCGUAAUGGUAACGCAUCUCCCUCCUAAGGAGAACACUGCGGGUUCGAGUCGCGUACGGAACG [G25A G44C C61G] | 0.526 |
| GUUCCGUUGGCGUAAUGGUAACGCAUCUCCCUCCUAAGGAGAAGACUACGGGUUCGAGUCCCGUACGGACCG [G25A G48A A70C] | 1.13 |
| GUUCCGUUGGCGUAAUGGUAACGCAUCUCCCUCCUAAGGAGAAGACUACGGGUUCGAGUCCGGUACGGUACG [G25A G48A C62G A69U] | 0.749 |
| GUUCCGUUGGCGUAAUGGUAACGCAUCUCCCUCCUAAGGAGAAGACUCCGGGUUCGAGUCCCGUACGGAACG [G25A G48C] | 1.14 |
| GUUCCGUUGGCGUAAUGGUAACGCAUCUCCCUCCUAAGGAGAAGACUCGGGGUUCGAGUCCCGUACGGAACG [G25A G48C C49G] | ≤ 0.5 |
| GUUCCGUUGGCGUAAUGGUAACGCAUCUCCCUCCUAAGGAGAAGACUCCGGCUUUGAGUCCCGUACGGAACG [G25A G48C G52C C55U] | ≤ 0.5 |
| GUUCCGUUGGCGUAAUGGUAACGCAUCUCCCUCCUAAGGAGAAGACUGCAGGUUCGAGUCCCGUACGGAACG [G25A G50A] | 0.997 |
| GUUCCGUUGGCGUAAUGGUAACGCAUCUCCCUCCUAAGGAGAAGACUGCAGGUUCGAGUCCCGUACGGCACG [G25A G50A A69C] | 0.676 |
| GUUCCGUUGGCGUAAUGGUAACGCAUCUCCCUCCUAAGGAGAAGACUGCAGGUUAGAGUCCCGUAAGGAACG [G25A G50A C55A C66A] | ≤ 0.5 |
| GUUCCGUUGGCGUAAUGGUAACGCAUCUCCCUCCUAAGGAGAAGACUGCAGGUUCGAGUCCCCUACGGAACG [G25A G50A G63C] | 0.641 |
| GUUCCGUUGGCGUAAUGGUAACGCAUCUCCCUCCUAAGGAGAAGACUGCUGGUUCGAGUCCCGUACGGAACG [G25A G50U] | 0.826 |
| GUUCCGUUGGCGUAAUGGUAACGCAUCUCCCUCCUAAGGAGAAGACUGCGAGUUCGAGUCCCGUACGGAACG [G25A G51A] | 0.861 |
| GUUCCGUUGGCGUAAUGGUAACGCAUCUCCCUCCUAAGGAGAAGACUGCGCGUUCGAGUCCCGUAUGGAACG [G25A G51C C66U] | ≤ 0.5 |
| GUUCCGUUGGCGUAAUGGUAACGCAUCUCCCUCCUAAGGAGAAGACUGCGGAUUCGGGUCCCGUACAGAACG [G25A G52A A57G G67A] | ≤ 0.5 |
| GUUCCGUUGGCGUAAUGGUAACGCAUCUCCCUCCUAAGGAGAAGACUGCGGAUUCGAGUCCCGUACGGAUCG [G25A G52A A70U] | 0.666 |
| GUUCCGUUGGCGUAAUGGUAACGCAUCUCCCUCCUAAGGAGAAGACUGCGGAUUCGAGUCCCGUAUGGAACG [G25A G52A C66U] | 0.637 |

| Variant | yeast fitness |
| --- | --- |
| GUUCCGUUGGCGUAAUGGUAACGCAUCUCCCUCCUAAGGAGAAGACUGCGGGUUCAAGUCCCGUACGGAACG [G25A G56A] | 0.919 |
| GUUCCGUUGGCGUAAUGGUAACGCAUCUCCCUCCUAAGGAGAAGACUGCGGGUUCGAAUCCCGUACGGAACG [G25A G58A] | 0.872 |
| GUUCCGUUGGCGUAAUGGUAACGCAUCUCCCUCCUAAGGAGAAGACUGCGGGUUCGACUCCCGUACGGAACG [G25A G58C] | 0.901 |
| GUUCCGUUGGCGUAAUGGUAACGCAUCUCCCUCCUAAGGAGAAGACUGCGGGUUCGACUCCCGUACGGCACG [G25A G58C A69C] | 1.01 |
| GUUCCGUUGGCGUAAUGGUAACGCAUCUCCCUCCUAAGGAGAAGACUGCGGGUUCGACUCCCGUAUGGAACG [G25A G58C C66U] | 0.778 |
| GUUCCGUUGGCGUAAUGGUAACGCAUCUCCCUCCUAAGGAGAAGACUGCGGGUUCGAGUCCCAUACGGAACG [G25A G63A] | 0.949 |
| GUUCCGUUGGCGUAAUGGUAACGCAUCUCCCUCCUAAGGAGAAGACUGCGGGUUCGAGUCCCCUACGGAACG [G25A G63C] | 0.737 |
| GUUCCGUUGGCGUAAUGGUAACGCAUCUCCCUCCUAAGGAGAAGACUGCGGGUUCGAGUCCCGUACCGAACG [G25A G67C] | 0.992 |
| GUUCCGUUGGCGUAAUGGUAACGCAUCUCCCUCCUAAGGAGAAGACUGCGGGUUCGAGUCCCGUACGCAACG [G25A G68C] | 0.938 |
| GUUCCGUUGGCGUAAUGGUAACGCAACUCCUUCCUAAAGAGGUGACUGCGGGUUCGAGUCCCGUACGGAACG [G25A U26A C31U G38A A42G A43U] | 0.52 |
| GUUCCGUUGGCGUAAUGGUAACGCAACUCCUUCCUAAAGAGGUGACUCCGGGUUCGAGUCCCGUACGCAACG [G25A U26A C31U G38A A42G A43U G48C G68C] | ≤ 0.5 |
| GUUCCGUUGGCGUAAUGGUAACGCAACUCCCUCCUAAGGAGAAGACUGCGGGUUGGAGUCCCGUACGCGACG [G25A U26A C55G G68C A69G] | ≤ 0.5 |
| GUUCCGUUGGCGUAAUGGUAACGCACCUCCCUCCUGAGGAGAAGACUGCGGGUUCGAGUCCCGUACGGAACG [G25A U26C A36G] | 1.07 |
| GUUCCGUUGGCGUAAUGGUAACGCACCUGCCUCCUAAGGAGAAGGCUGCGGGUUCGAGUCCCGUACGGAACG [G25A U26C C29G A45G] | ≤ 0.5 |
| GUUCCGUUGGCGUAAUGGUAACGCACCUGCCUCCUAAGGAGAAGACUGCGGGUUCGAGUCACGUACGGAACG [G25A U26C C29G C61A] | ≤ 0.5 |
| GUUCCGUUGGCGUAAUGGUAACGCAUCACCCUCCUUUGGAGUAGACUGCGGGUUCGAGUCCCGUACGGAACG [G25A U28A A36U A37U A42U] | ≤ 0.5 |
| GUUCCGUUGGCGUAAUGGUAACGCAUCACCCUCCUAAGGAGAAGACUGCGGGUUCGAGUCCCGUUCGGAACG [G25A U28A A65U] | 0.697 |
| GUUCCGUUGGCGUAAUGGUAACGCAUCGCCCUCCUAAGGAGAAGACUGCGGGUUCGAGUCCCGUACGGAACG [G25A U28G] | 0.762 |
| GUUCCGUUGGCGUAAUGGUAACGCAUCUCCCACCUAAGGAGAAGACUGUGGGAUCGAGUCCCGUACGGAACG [G25A U32A C49U U53A] | ≤ 0.5 |

Reference: the RNAGym collection of RNA variant scans (doi:10.1126/science.aae0568)
